The record followed here is ChEMBL document CHEMBL4382192, “Discovery of a potent dual ALK and EGFR T790M inhibitor” (Eur J Med Chem, 2017).

Data set [1] addresses Phosphatidylinositol 4,5-bisphosphate 3-kinase catalytic subunit alpha isoform (Homo sapiens) (UniProt P42336). The data set can be described thus: Binding affinity to wild-type human partial length PIK3CA (R108 to N1068 residues) expressed in mammalian expression system assessed as residual binding level at 1 uM by Kinomescan method relative to control.
The nature of data set [2]: Clearance in mouse at 10 mg/kg, po. Format: ADME, organism-based. Conditions: in vivo.
For data set [3], the system named is Receptor-type tyrosine-protein kinase FLT3 (Homo sapiens), P36888 [UNDEFINED MUTATION]. The data set can be described thus: Binding affinity to human partial length FLT3 ITD/D835V double mutant expressed in bacterial expression system assessed as residual binding level at 1 uM by Kinomescan method relative to control. A digest of the protocol: (§1)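 Kinome-wide selectivity panel run by the KINOMEscan method, with the test compound at a single concentration of 1 μM. Wild-type and mutant kinases were profiled in the same screen.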

Data set [4] addresses Dual specificity tyrosine-phosphorylation-regulated kinase 1A (Homo sapiens) (UniProt Q13627). Briefly: Binding affinity to wild-type human partial length DYRK1A (H129 to S509 residues) expressed in mammalian expression system assessed as residual binding level at 1 uM by Kinomescan method relative to control.
The target of data set [5] is Dual specificity mitogen-activated protein kinase kinase 1 (Homo sapiens) (UniProt Q02750). Briefly: Binding affinity to wild-type human full length MEK1 (M1 to V393 residues) expressed in mammalian expression system assessed as residual binding level at 1 uM by Kinomescan method relative to control. In a few lines: (§2)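 Single-point kinome-wide KINOMEscan binding panel, test compound at 1 μM, run by the provider's standard protocol.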

Data set [6] relates to Phosphatidylinositol 4,5-bisphosphate 3-kinase catalytic subunit alpha isoform (Homo sapiens), P42336 [M1043I]. The data set can be described thus: Binding affinity to human partial length PIK3CA M1043I mutant (R108 to N1068 residues) expressed in mammalian expression system assessed as residual binding level at 1 uM by Kinomescan method relative to control.
Data set [7] concerns the target MAP kinase-interacting serine/threonine-protein kinase 1 (Homo sapiens) (UniProt Q9BUB5). Briefly: Binding affinity to wild-type human full length MKNK1 (M1 to L424 residues) expressed in mammalian expression system assessed as residual binding level at 1 uM by Kinomescan method relative to control. In a few lines:
as §2

The target of data set [8] is LIM domain kinase 2 (Homo sapiens) (UniProt P53671). Briefly: Binding affinity to wild-type human full length LIMK2 (M1 to P638 residues) expressed in bacterial expression system assessed as residual binding level at 1 uM by Kinomescan method relative to control. In a few lines:
as §2

Data set [9] has as its system Receptor-type tyrosine-protein kinase FLT3 (Homo sapiens), P36888 [D835H]. The data set can be described thus: Binding affinity to human partial length FLT3 D835H mutant (V592 to Y969 residues) expressed in bacterial expression system assessed as residual binding level at 1 uM by Kinomescan method relative to control. In a few lines:
as §1

In data set [10] the target is LIM domain kinase 1 (Homo sapiens) (UniProt P53667). Briefly: Binding affinity to wild-type human full length LIMK1 (M1 to D647 residues) expressed in bacterial expression system assessed as residual binding level at 1 uM by Kinomescan method relative to control. In a few lines:
as §2

Data set [11] deals with MAP kinase-activated protein kinase 5 (Homo sapiens) (UniProt Q8IW41). Briefly: Binding affinity to wild-type human partial length MAPKAPK5 (M1 to D322 residues) expressed in mammalian expression system assessed as residual binding level at 1 uM by Kinomescan method relative to control.
Data set [12] addresses Receptor-interacting serine/threonine-protein kinase 2 (Homo sapiens) (UniProt O43353). Briefly: Binding affinity to wild-type human partial length RIPK2 (M1 to K310 residues) expressed in bacterial expression system assessed as residual binding level at 1 uM by Kinomescan method relative to control.
The target in data set [13] is Platelet-derived growth factor receptor alpha (Homo sapiens) (UniProt P16234). Briefly: Binding affinity to wild-type human partial length PDGFRA (V575 to D1002 residues) expressed in mammalian expression system assessed as residual binding level at 1 uM by Kinomescan method relative to control.
Data set [14] deals with Serine/threonine-protein kinase TAO3 (Homo sapiens) (UniProt Q9H2K8). Briefly: Binding affinity to wild-type human partial length TAOK3 (M1 to T316 residues) expressed in mammalian expression system assessed as residual binding level at 1 uM by Kinomescan method relative to control.
Data set [15] deals with Serine/threonine-protein kinase D1 (Homo sapiens) (UniProt Q15139). Briefly: Binding affinity to wild-type human partial length PRKD1 (G551 to E870 residues) expressed in bacterial expression system assessed as residual binding level at 1 uM by Kinomescan method relative to control.
Data set [16] deals with Calcium/calmodulin-dependent protein kinase type 1G (Homo sapiens) (UniProt Q96NX5). Briefly: Binding affinity to wild-type human partial length CAMK1G (M1 to A342 residues) expressed in bacterial expression system assessed as residual binding level at 1 uM by Kinomescan method relative to control.
A short description of data set [17]: Metabolic stability in human liver microsomes assessed as parent compound remaining at 1 uM after 30 mins in presence of NADPH by LC/MS/MS analysis. It counts as ADME, Microsome. The conditions noted are these: read-out: Stability. A digest of the protocol:
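Compound at 1 μM final with 0.5 mg/mL microsomal protein in 100 mM phosphate buffer pH 7.4 at 37 °C, started by adding an NADPH-regenerating system. Reactions were quenched with cold acetonitrile at 0 and 30 min and spun down. Supernatant was analysed by LC-MS/MS. The 0-min sample, quenched before NADPH addition, was set as 100%, and percent parent remaining came from peak areas.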

For data set [18], the system named is Hepatocyte growth factor receptor (Homo sapiens), P08581 [Y1235D]. Briefly: Binding affinity to human partial length MET Y1235D mutant (D1010 to S1367 residues) expressed in bacterial expression system assessed as residual binding level at 1 uM by Kinomescan method relative to control. In a few lines:
as §1

The target of data set [19] is Glycogen synthase kinase-3 beta (Homo sapiens) (UniProt P49841). The data set can be described thus: Binding affinity to wild-type human full length GSK3B (M1 to T433 residues) expressed in mammalian expression system assessed as residual binding level at 1 uM by Kinomescan method relative to control. In a few lines:
as §2

The target in data set [20] is Ephrin type-B receptor 3 (Homo sapiens) (UniProt P54753). The data set can be described thus: Binding affinity to wild-type human partial length EPHB3 (Q599 to T928 residues) expressed in bacterial expression system assessed as residual binding level at 1 uM by Kinomescan method relative to control.
Data set [21] concerns Proto-oncogene tyrosine-protein kinase receptor Ret (Homo sapiens), P07949 [V804M]. The data set can be described thus: Binding affinity to human partial length RET V804M mutant (E713 to D1014 residues) expressed in bacterial expression system assessed as residual binding level at 1 uM by Kinomescan method relative to control. A digest of the protocol:
as §1

The target in data set [22] is Tyrosine-protein kinase SYK (Homo sapiens) (UniProt P43405). Briefly: Binding affinity to wild-type human partial length SYK (D354 to N635 residues) expressed in bacterial expression system assessed as residual binding level at 1 uM by Kinomescan method relative to control.
Data set [23] concerns the target Inhibitor of nuclear factor kappa-B kinase subunit alpha (Homo sapiens) (UniProt O15111). Briefly: Binding affinity to wild-type human full length IKK-alpha (M1 to E745 residues) expressed in mammalian expression system assessed as residual binding level at 1 uM by Kinomescan method relative to control. In a few lines: as §2

SMILES strings stand for the structures.

Chain of LIM domain kinase 1 (Homo sapiens) (P53667 whole entry, looked up, the tested form may be a part): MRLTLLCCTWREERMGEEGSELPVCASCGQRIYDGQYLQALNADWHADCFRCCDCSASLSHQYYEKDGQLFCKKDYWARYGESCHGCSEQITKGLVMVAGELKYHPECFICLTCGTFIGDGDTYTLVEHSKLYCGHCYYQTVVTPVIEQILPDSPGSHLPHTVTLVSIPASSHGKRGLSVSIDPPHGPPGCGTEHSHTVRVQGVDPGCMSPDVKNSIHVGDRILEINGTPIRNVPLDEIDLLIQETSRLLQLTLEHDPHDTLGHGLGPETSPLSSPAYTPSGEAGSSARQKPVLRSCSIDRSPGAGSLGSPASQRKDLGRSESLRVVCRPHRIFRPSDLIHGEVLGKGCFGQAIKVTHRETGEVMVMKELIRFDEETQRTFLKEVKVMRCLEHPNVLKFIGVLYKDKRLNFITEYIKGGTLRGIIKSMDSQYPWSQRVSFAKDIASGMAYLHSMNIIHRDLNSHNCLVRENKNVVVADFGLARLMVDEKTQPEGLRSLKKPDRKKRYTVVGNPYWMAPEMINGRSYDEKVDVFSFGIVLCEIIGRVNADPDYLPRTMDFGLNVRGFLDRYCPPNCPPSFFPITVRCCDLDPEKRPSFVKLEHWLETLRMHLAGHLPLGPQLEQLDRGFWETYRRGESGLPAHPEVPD
Chain of Serine/threonine-protein kinase TAO3 (Homo sapiens) (Q9H2K8 whole entry, the tested form may be a part): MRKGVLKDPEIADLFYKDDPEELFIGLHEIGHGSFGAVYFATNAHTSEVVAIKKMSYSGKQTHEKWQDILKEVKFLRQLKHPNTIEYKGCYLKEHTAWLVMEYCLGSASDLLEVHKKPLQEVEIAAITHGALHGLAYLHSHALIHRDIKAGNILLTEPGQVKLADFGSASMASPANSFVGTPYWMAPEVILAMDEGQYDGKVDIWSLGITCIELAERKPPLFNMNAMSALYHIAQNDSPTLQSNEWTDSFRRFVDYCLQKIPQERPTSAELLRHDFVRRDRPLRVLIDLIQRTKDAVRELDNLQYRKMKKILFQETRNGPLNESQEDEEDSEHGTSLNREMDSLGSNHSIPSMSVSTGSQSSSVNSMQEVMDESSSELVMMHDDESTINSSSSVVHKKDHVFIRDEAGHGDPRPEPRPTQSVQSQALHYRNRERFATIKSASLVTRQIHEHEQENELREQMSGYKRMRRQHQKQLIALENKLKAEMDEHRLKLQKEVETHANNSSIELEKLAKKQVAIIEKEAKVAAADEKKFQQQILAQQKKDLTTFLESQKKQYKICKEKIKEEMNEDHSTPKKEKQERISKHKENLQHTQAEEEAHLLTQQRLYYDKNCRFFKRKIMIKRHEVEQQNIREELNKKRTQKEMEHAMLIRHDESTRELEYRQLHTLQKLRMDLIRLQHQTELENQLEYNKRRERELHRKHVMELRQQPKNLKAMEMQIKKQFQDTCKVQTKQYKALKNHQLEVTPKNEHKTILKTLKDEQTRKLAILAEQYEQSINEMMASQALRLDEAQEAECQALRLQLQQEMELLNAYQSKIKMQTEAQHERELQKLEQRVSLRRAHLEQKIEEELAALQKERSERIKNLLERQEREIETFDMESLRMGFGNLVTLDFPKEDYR
Chain of Receptor-interacting serine/threonine-protein kinase 2 (Homo sapiens) (O43353 whole entry, the tested form may be a part): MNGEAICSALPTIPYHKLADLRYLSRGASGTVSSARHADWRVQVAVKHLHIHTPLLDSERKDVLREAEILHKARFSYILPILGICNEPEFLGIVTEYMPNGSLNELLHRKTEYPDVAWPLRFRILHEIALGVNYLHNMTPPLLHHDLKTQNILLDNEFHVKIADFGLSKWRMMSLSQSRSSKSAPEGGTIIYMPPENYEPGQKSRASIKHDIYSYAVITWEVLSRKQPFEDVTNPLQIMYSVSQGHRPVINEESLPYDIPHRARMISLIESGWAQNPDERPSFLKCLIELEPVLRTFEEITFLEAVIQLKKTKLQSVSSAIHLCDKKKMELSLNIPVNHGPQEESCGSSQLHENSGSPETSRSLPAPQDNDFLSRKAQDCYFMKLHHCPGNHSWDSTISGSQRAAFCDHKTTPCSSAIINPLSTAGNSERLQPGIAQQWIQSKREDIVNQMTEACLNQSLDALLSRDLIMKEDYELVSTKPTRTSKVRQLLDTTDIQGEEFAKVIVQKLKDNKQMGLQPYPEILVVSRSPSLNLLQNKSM
Chain of Phosphatidylinositol 4,5-bisphosphate 3-kinase catalytic subunit alpha isoform (Homo sapiens), P42336 [M1043I] (P42336 whole entry M1043I, the tested form may be a part, canonical isoform): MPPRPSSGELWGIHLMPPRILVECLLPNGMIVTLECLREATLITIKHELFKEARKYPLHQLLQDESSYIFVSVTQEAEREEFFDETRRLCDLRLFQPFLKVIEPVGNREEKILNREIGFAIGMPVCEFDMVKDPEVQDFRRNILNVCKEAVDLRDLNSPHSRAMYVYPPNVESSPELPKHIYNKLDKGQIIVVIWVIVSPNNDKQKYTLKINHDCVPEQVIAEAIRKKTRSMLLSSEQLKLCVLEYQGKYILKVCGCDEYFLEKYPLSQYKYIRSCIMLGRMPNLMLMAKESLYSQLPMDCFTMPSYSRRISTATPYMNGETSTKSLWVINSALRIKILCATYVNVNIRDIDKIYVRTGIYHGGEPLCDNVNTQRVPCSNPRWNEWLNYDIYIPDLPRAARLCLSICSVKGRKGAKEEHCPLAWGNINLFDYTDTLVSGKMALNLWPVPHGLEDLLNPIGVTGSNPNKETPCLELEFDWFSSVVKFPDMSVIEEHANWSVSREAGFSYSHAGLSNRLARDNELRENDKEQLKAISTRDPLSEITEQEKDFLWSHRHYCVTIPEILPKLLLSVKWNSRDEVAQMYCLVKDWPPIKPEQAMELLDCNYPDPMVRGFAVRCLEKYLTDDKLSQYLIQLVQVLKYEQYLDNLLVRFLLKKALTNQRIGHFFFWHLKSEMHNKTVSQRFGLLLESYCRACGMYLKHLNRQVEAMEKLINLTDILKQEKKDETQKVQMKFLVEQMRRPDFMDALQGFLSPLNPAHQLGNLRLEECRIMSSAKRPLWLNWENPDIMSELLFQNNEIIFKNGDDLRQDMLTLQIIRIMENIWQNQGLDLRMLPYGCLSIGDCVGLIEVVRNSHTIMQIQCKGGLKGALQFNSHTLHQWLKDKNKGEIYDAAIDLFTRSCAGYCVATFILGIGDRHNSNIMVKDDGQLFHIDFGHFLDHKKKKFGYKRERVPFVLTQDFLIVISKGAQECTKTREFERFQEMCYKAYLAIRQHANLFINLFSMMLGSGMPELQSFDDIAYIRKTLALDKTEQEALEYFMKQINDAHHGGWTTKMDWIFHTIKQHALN
Chain of Inhibitor of nuclear factor kappa-B kinase subunit alpha (Homo sapiens) (O15111 whole entry, the tested form may be a part): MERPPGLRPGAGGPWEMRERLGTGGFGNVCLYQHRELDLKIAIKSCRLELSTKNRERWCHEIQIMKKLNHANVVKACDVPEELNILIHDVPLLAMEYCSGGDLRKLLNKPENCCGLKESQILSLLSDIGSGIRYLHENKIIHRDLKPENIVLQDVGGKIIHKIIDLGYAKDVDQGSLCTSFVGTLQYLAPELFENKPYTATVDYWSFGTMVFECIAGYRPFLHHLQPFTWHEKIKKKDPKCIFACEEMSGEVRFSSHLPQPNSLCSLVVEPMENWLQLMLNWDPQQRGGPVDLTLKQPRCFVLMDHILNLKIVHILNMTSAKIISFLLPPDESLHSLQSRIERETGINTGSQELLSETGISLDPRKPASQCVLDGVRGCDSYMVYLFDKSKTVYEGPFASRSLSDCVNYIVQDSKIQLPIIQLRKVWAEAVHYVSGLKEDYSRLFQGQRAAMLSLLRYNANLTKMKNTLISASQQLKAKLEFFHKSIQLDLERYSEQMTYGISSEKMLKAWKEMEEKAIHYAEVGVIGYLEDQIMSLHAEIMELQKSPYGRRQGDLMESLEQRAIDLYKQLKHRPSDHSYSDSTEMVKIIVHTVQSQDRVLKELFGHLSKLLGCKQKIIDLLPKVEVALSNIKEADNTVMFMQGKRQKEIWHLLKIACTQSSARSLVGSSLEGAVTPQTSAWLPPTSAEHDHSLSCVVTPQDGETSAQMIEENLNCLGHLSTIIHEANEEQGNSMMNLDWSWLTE
Chain of MAP kinase-interacting serine/threonine-protein kinase 1 (Homo sapiens) (Q9BUB5 whole entry, looked up, the tested form may be a part): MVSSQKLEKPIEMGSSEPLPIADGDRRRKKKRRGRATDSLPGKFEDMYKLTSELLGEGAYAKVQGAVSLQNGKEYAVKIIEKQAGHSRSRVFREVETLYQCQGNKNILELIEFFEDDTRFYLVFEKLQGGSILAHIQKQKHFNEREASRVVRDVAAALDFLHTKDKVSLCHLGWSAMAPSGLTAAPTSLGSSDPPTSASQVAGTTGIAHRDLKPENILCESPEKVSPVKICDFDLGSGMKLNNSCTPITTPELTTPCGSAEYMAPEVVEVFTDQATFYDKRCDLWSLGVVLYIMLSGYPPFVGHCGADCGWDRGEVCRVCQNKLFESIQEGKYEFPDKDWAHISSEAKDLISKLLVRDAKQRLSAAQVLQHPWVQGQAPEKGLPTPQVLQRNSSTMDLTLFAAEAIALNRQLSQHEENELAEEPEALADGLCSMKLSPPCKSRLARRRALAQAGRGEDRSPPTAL
Chain of Calcium/calmodulin-dependent protein kinase type 1G (Homo sapiens) (Q96NX5 whole entry, the tested form may be a part): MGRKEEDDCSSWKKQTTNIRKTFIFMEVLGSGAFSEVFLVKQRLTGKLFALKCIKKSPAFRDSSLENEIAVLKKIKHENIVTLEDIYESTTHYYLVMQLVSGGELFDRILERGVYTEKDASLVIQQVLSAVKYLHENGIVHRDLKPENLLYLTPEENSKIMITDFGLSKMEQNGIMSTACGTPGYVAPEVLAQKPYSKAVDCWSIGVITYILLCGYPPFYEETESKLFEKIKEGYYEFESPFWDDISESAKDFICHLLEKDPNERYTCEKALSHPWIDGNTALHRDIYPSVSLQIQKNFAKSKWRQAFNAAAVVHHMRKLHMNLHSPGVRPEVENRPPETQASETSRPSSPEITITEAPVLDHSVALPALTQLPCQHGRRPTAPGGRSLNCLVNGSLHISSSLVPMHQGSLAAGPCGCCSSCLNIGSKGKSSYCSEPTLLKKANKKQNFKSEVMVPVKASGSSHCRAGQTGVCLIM

Broadly, the CL/F is the apparent clearance, not corrected for the fraction that reaches the circulation. Take `C=CC(=O)Nc1cc(Nc2ncc(Cl)c(Nc3ccccc3S(=O)(=O)C(C)C)n2)c(OC)cc1N(C)CCN(C)C`: the Activity was 85% in [1]; 12% in [3]; 71% in data set [4]; 72% in data set [5]; 84% in data set [6]; 90% in data set [7]. In addition, the Activity in data set [8] was determined as 73%; in data set [9], 1.6%; in [10], 87%; in data set [11], 100%; in data set [12], 81%; in data set [13], 83%. Also, the Activity in data set [14] came out at 0.15%; in data set [15], 1.2%; in [16] it was 45%; in data set [18], 62%; in data set [19], 93%; in data set [20] it was 63%. Besides, the figures for the Activity in [21], in data set [22] and in data set [23] were 15%, 42% and 96%, respectively. The CL/F in [2] amounted to 115 mL/min/kg. Also, the remaining at 0.5 h, 1 µM in [17] came to 16%.
